In ChEMBL document CHEMBL1123183, “Synthesis and antiviral properties of 5-(2-substituted vinyl)-6-aza-2'-deoxyuridines” (1986):
Values after ≈ are worked out from the molar mass of the structure shown.

How the values were obtained:
Assay type in all cases: functional
Details in all cases: Chlorocebus sabaeus, read-out: ID50 (the source's name)
[1] = test system: Vero; assay: In vitro antiviral activity against HSV-1(strain HFEM) in Vero cells
Procedure, shortened: (§1)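 Plaque reduction in confluent Vero monolayers infected with 30-40 PFU of HSV-1 (strain HFEM) or HSV-2 (strain 196), then 1 h at 37 °C. Overlay of maintenance medium with 0.75% carboxymethylcellulose and a range of compound concentrations, then 2 days at 37 °C. Cells fixed and stained, plaques counted. ID50 is the concentration giving 50% plaque inhibition.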

[2] = test system: Vero; assay: Cytotoxicity was measured by determining the incorporation of [methyl-3H]thymidine into DNA of Vero cells
Procedure, shortened: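 Subconfluent Vero monolayers overlaid with maintenance medium holding 1 μCi/mL [methyl-3H]thymidine plus a range of nucleoside concentrations. Incubated 18 h at 37 °C. DNA synthesis read as label in acid-precipitable material. ID50 is the concentration giving 50% reduction of thymidine incorporation.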

[3] = test system: Vero; assay: In vitro antiviral activity against HSV-2(strain 196) in Vero cells; procedure, shortened: as §1

Q: How did the IC50 [1] turn out when `O=c1[nH]c(=O)n(C2C[C@@H](O)[C@@H](CO)O2)nc1/C=C/Cl` (stereo partly drawn) was run?
A: Its IC50 is 20 mg/L (≈ 69 µM).

Q: What about the IC50 [2] of the same compound?
A: Its IC50 is greater than 500 mg/L.

Q: What about the IC50 [3] of the same compound?
A: Its IC50 is 215 mg/L (≈ 742 µM).

Q: With `O=c1[nH]c(=O)n(C2C[C@@H](O)[C@@H](CO)O2)nc1-c1ccoc1` (stereo partly drawn) as the compound, how does the IC50 [1] read?
A: The IC50 was 42 mg/L (≈ 142 µM).

Q: And the IC50 [2]?
A: The IC50 was 45 mg/L (≈ 152 µM).

Q: What about the IC50 [3] of the same compound?
A: The IC50 was 39 mg/L (≈ 132 µM).

Q: What does the source list for `O=c1[nH]c(=O)n([C@H]2C[C@H](O)[C@@H](CO)O2)cc1/C=C/Br` [BRIVUDINE]?
A: IC50 [1]: 0.015 mg/L (≈ 0.045 µM); IC50 [2]: 50 mg/L (≈ 150 µM); IC50 [3]: 1.6 mg/L (≈ 4.8 µM)

Q: With `O=c1[nH]c(=O)n(C2C[C@@H](O)[C@@H](CO)O2)nc1C=C(Br)Br` (stereo partly drawn) as the compound, how does the IC50 [1] read?
A: Its IC50 is 100 mg/L (≈ 242 µM).

Q: What about the IC50 [2] of the same compound?
A: Its IC50 is greater than 500 mg/L.

Q: And the IC50 [3]?
A: Its IC50 is 100 mg/L (≈ 242 µM).

Q: With `COC(F)(F)Cc1nn(C2C[C@@H](O)[C@@H](CO)O2)c(=O)[nH]c1=O` (stereo partly drawn) as the compound, how does the IC50 [1] read?
A: The IC50 was 82 mg/L (≈ 254 µM).

Q: And the IC50 [2]?
A: Its IC50 is greater than 500 mg/L.

Q: What about the IC50 [3] of the same compound?
A: Its IC50 is greater than 250 mg/L.

Q: How did the IC50 [1] turn out when `O=c1[nH]c(=O)n(C2C[C@@H](O)[C@@H](CO)O2)nc1/C=C/Br` (stereo partly drawn) was run?
A: Its IC50 is 8 mg/L (≈ 23.9 µM).

Q: What about the IC50 [2] of the same compound?
A: The IC50 was 355 mg/L (≈ 1060 µM).

Q: And the IC50 [3]?
A: The IC50 was 190 mg/L (≈ 569 µM).

Q: `CS/C=C/c1nn(C2C[C@@H](O)[C@@H](CO)O2)c(=O)[nH]c1=O` (stereo partly drawn) was tested. Which IC50 [1] did it give?
A: The IC50 was greater than 250 mg/L.

Q: What about the IC50 [2] of the same compound?
A: The IC50 was 420 mg/L (≈ 1390 µM).

Q: What about the IC50 [3] of the same compound?
A: Its IC50 is greater than 250 mg/L.

Q: How did the IC50 [1] turn out when `O=Cc1nn(C2C[C@@H](O)[C@@H](CO)O2)c(=O)[nH]c1=O` (stereo partly drawn) was run?
A: The IC50 was greater than 500 mg/L.

Q: And the IC50 [2]?
A: Its IC50 is 180 mg/L (≈ 700 µM).

Q: `COC(=O)/C=C/c1nn(C2C[C@@H](O)[C@@H](CO)O2)c(=O)[nH]c1=O` (stereo partly drawn) was tested. Which IC50 [1] did it give?
A: Its IC50 is greater than 500 mg/L.

Q: And the IC50 [2]?
A: Its IC50 is greater than 500 mg/L.

Q: How did the IC50 [1] turn out when `O=c1[nH]c(=O)n(C2C[C@@H](O)[C@@H](CO)O2)nc1CC(F)(F)F` (stereo partly drawn) was run?
A: Its IC50 is greater than 250 mg/L.

Q: And the IC50 [2]?
A: The IC50 was greater than 500 mg/L.

Q: What about the IC50 [3] of the same compound?
A: Its IC50 is greater than 250 mg/L.

Q: `O=c1[nH]c(=O)n(C2C[C@@H](O)[C@@H](CO)O2)nc1/C=C(\F)Br` (stereo partly drawn) was tested. Which IC50 [1] did it give?
A: The IC50 was greater than 250 mg/L.

Q: And the IC50 [2]?
A: The IC50 was greater than 500 mg/L.

Q: What about the IC50 [3] of the same compound?
A: Its IC50 is greater than 250 mg/L.

Q: Which IC50 [1] does the source give for `O=C(O)/C=C/c1nn(C2C[C@@H](O)[C@@H](CO)O2)c(=O)[nH]c1=O` (stereo partly drawn) here?
A: Its IC50 is greater than 250 mg/L.

Q: What about the IC50 [2] of the same compound?
A: The IC50 was greater than 500 mg/L.
